A selection: hits, their analogues and other compounds. The true share with any hit is near 2.9%.
RBBP9 inh: human RBBP9 hydrolase inhibition | recombinant RBBP9, FP-Rh probe fluorescence polarization | inhibition, % at 7.94 µM | hit rate 0.2% among 220,000 | AID 1515;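 active means inhibition above the campaign mean of all tested compounds plus 3 SD, cut at about 14% in these data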;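 further: plate controls were DMSO wells with RBBP9 for no effect and wells lacking RBBP9 protein for full effect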
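Test system – recombinant human RBBP9 · Input – RBBP9 2.5 µM in dispensing solution, pre-mixing · Medium – Tris buffer pH 8.0, NaCl, Pluronic · Schedule – preincubation 30 min plus labeling 45 min at 25 °C · Measured by – fluorescence polarization · Measure – % inhibition · Controls – DMSO and no-protein wells · Replicates – one well per compound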
M18AAP inhibitor: PfM18AAP enzyme inhibition; hit rate 1.2% among 290,000; AID 1822; recombinant PfM18AAP, H-Glu-NHMec fluorogenic cleavage; inhibition, % at 7.35 µM;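 active means inhibition above the campaign mean inhibition over all tested compounds plus 3 SD, cut at about 28% in these data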;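 further: 0% = plate median of test compound wells and 100% = 2 mM ZnCl2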
Runt-CBFb FRET: blocks binding of human RUNX1 Runt domain to CBFb | Cerulean-Runt/Venus-CBFb FRET ratio 530/480, 1 h | inhibition, % at 20 µM | hit rate 0.46% among 220,000;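 active means inhibition over about 50% at 20 µM in the single-dose screen, limit read from the data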;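 further: 0% = DMSO wells and 100% = excess unlabeled CBFb competitor control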
Target sequence (Q01196 whole entry, looked up, the tested form may be a part): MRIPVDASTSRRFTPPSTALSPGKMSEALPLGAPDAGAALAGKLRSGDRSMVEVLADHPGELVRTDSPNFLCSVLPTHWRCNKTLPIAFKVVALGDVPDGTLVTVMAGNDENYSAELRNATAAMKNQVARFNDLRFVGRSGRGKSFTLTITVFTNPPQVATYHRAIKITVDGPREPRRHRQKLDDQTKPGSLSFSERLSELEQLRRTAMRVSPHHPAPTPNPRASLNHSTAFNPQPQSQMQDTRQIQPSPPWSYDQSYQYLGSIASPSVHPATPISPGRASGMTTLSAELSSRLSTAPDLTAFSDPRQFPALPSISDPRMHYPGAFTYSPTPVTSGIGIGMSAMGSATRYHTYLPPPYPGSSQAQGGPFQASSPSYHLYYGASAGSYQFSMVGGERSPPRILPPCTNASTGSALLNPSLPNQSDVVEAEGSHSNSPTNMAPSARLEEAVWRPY
Target sequence (Q13951 whole entry, looked up, the tested form may be a part): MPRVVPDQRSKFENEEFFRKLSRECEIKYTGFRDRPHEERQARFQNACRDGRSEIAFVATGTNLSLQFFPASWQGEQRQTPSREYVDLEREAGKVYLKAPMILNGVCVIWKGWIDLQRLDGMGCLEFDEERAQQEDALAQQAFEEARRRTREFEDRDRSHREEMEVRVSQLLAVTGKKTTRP
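Buffer or medium: Tris pH 7.5 buffer with BSA. Assay system: Cerulean-labeled Runt domain protein. Amount: each fluorescent fusion protein 100 nM. Read-out basis: loss of energy transfer signal. Incubation: 1 h compound exposure, room temperature. Probe or stimulus: Venus-CBFb binding partner, 100 nM. Detection: FRET, excitation 422 nm, emission at 530 and 480 nm.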
Runt-SMMHC FRET: inhibitors of human RUNX1 Runt domain binding to CBFb-SMMHC; AID 1434; Cerulean-Runt/Venus-CBFb-SMMHC FRET ratio 530/480, 1 h; Q01196+Q13951; inhibition, % at 20 µM; hit rate 0.74% among 220,000;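 active means mean inhibition across duplicate retests at 20 µM reaching about 50%, limit read from the data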;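 further: 0% = DMSO wells and 100% = wells with excess untagged CBFb-SMMHC; inhibitors lower the FRET ratio by blocking Runt binding to CBFb-SMMHC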
RanGTP-Impb inh: inhibitors of RanGTP-importin-beta interaction, primary screen, biochemical, FRET, CFP-Ran, YFP-importin-beta, homogeneous; inhibition, % (no concentration beside the values); hit rate 1.1% among 300,000; cell-free CFP-Ran/YFP-importin-beta FRET ratio;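 active means more than half of the replicate wells show a fall in the fluorescence ratio signal beyond about 16%, limit read from the data, passing the limit was not always enough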;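 further: 0% = DMSO wells and 100% = Ran loaded with GDP instead of GTP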
Hck-Nef inh: inhibitors of human Hck kinase activated by Nef; P08631; Recombinant Hck-YEEI plus Nef, Z-Lyte FRET kinase assay; inhibition, % at 20 µM; hit rate 0.68% among 220,000; AID 463187;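 active means Hck-Nef kinase inhibition above about 50%, limit read from the data; inactive means inhibition below that limit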;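 further: 0% = DMSO with Hck plus Nef and 100% = Hck alone without Nef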
* marks the source's active call; other numbers are inactive results; u = inconclusive; x = not tested or not shown.

SMILES	RBBP9 inh	M18AAP inhibitor	Runt-CBFb FRET	Runt-SMMHC FRET	RanGTP-Impb inh	Hck-Nef inh
O=C1NC(=O)/C(=C/c2ccc(N3CCOCC3)o2)N1	-1	9	1	-59	-2	-1
Cc1nc(SCc2ccc(O)c([N+](=O)[O-])c2)n[nH]1	-4	15	12	-4	-2	3
O=C(c1cc(COc2ccc(F)cc2F)on1)N1CCCC(c2ccccc2)C1 (stereo unspecified)	-10	-4	-2	-5	5	43
COc1ccc(C2CC(c3cccs3)=NN2c2nc(-c3ccccc3)cs2)cc1OC (stereo unspecified)	-1	1	11	-7	56*	3
CCOc1ccc(/C=N/Nc2nc(C)cs2)c(O)c1	x	28*	x	x	1	x
COC(=O)c1ccc(N2NC(=O)/C(=C/c3cc(OC)c(O)c(OC)c3)C2=O)cc1	x	31*	x	x	-4	x
CC(C)N1CC=C2C(C#N)=C(N)C(C#N)(C#N)C(c3ccccc3)C2C1 (stereo unspecified)	-2	10	74*	63*	71*	16
COc1cc(C2C(C#N)=C(N)Oc3cc4c(cc32)OCO4)cc(OC)c1OC (stereo unspecified)	-1	5	8	5	5	15
O=c1oc2c(O)cccc2cc1-c1nc2ccccc2[nH]1	x	7	x	x	133*	x
O=C1/C(=C/N(C(=O)c2ccco2)c2ccc(Cl)cc2)Sc2ccccc21	-9	1	21	75*	10	6
COC(=O)C1=CN(C2CC2)C=C(C(=O)OC)C1c1ccc(C(=O)OC)cc1	-8	3	107*	60*	52*	22
O=C(N/N=C/c1ccc(OCC(=O)N2CCOCC2)cc1)c1ccccc1Cl	-5	1	2	-3	-3	2
COC(=O)C1=C2SC(C)C(=O)N2C(N)=C(C#N)C1c1ccc(OC)c(OC)c1 (stereo unspecified)	-2	30*	5	22	4	0
CC1=NN(C2=NS(=O)(=O)c3ccccc32)C(C)(O)C1 (stereo unspecified)	x	31*	x	x	1	x
CCCCn1c(=O)nc2n(-c3ccc(C)cc3)c3ccccc3cc-2c1=O	-7	2	54*	82*	60*	4
O=C(CN1CCN(c2ccccc2)CC1)N1CCc2ccccc21	x	-4	x	x	3	x
CC(=O)N1CCN(S(=O)(=O)c2ccc(C)cc2)C1C (stereo unspecified)	x	x	x	x	-2	x
CCN(C(=O)CN1C(=O)NC2(CCc3ccccc32)C1=O)C1CCCCC1 (stereo unspecified)	x	x	x	x	-1	x
CC(/C=N/n1c(-c2ccc(Cl)cc2)n[nH]c1=S)=C\c1ccco1	-4	15	17	3	u	12
COc1ccccc1Nc1nc2c(C)cccc2cc1C#N	-11	-13	-2	-31	3	-1
C=CCNC(=O)/C(C#N)=C/c1c(N2CCN(c3ccccc3)CC2)nc2c(C)cccn2c1=O	x	7	x	x	28*	x
O=C(NCCc1ccc(Cl)cc1)c1ccc2nc[nH]c2c1	0	-2	2	-1	-1	24
Cc1cccc2cc(C#N)c(NCCNS(=O)(=O)c3ccc4c(c3)OCCO4)nc12	-4	5	28	76*	u	19
CC(C)CCC(=O)N1CCC(N2CCC(C(=O)NCc3ccccn3)CC2)CC1	x	5	x	x	3	x
Cn1c(NNC(=O)c2cccc3ccccc23)cc(=O)n(C)c1=O	5	10	49	93*	24*	6
CCOC(=O)c1c(NC(=O)CSc2ncccn2)sc2c1CC(C)(C)NC2(C)C	x	2	x	x	0	x
Cc1ccc2nc3c(cc(C#N)c(=N)n3Cc3cccnc3)c(=O)n2c1	-2	5	x	x	94*	16
COc1cc(C2OCC3C(c4ccc(OC5OC(CO)C(O)C(O)C5O)c(OC)c4)OCC23)ccc1O (stereo unspecified)	2	41*	10	0	5	-20
CC(NC(=O)C12CC3CC(CC(O)(C3)C1)C2)c1ccccc1 (stereo unspecified)	x	-3	x	x	7	x

Screening data: PubChem BioAssay, several laboratories
